Here are results for five compounds from ChEMBL document CHEMBL1157606, “Acylated phenylethanoid oligoglycosides with hepatoprotective activity from the desert plant Cistanche tubulosa” (Bioorg Med Chem, 2010).

The subject of one assay is L929. The assay is described as follows: Cytoprotective activity in mouse L929 cells assessed as inhibition of TNF-alpha-induced cytotoxicity after 44 hrs by MTT assay. It counts as functional, cell-based. The note with it: L929, 44 h. In short, it runs like this:
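L929 cells kept in MEM with 10% FBS and non-essential amino acids at 37 °C, 5% CO2; seeded 3 × 10^4 cells/well, exposed 44 h to TNF-α (20 ng/mL) with or without sample (DMSO, final 0.5%). Viability by MTT: formazan dissolved in acidic isopropanol, OD 570 nm (ref 655 nm). Inhibition % = (sample − control)/(normal − control) × 100.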

For assay [1], the system named is Mus musculus. The assay is described as follows: Hepatoprotective activity against D-galactosamine/lipopolysaccharide-induced liver injury in ddY mouse assessed as inhibition of increase in sALT level at 25 mg/kg, po administered 1 hr before D-GalN/LPS challenge measured after 10 hrs. It counts as functional. In a few lines: (§1)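 Male ddY mice (25–30 g), fasted 20 h. Sample suspended in 5% gum arabic, given orally at 10 mL/kg 1 h before i.p. D-GalN (350 mg/kg) plus LPS (10 μg/kg) in saline. Vehicle controls dosed alike. Blood from infraorbital venous plexus at 10 h; sAST and sALT by Reitman–Frankel method. Hydrocortisone as reference.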

For assay [2], the system named is Peritoneal macrophage cell. The assay is described as follows: Inhibition of LPS-induced nitric oxide production in ddY mouse peritoneal macrophages. It counts as functional, cell-based.
In the next assay the test system is Hepatocyte. The assay is described as follows: Hepatoprotective activity in ddY mouse primary cultured hepatocytes assessed as inhibition of D-galactosamine-induced cytotoxicity after 44 hrs by MTT assay. The format is functional, cell-based. In a few lines:
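Hepatocytes isolated from male ddY mice (30–35 g) by collagenase perfusion; 4 × 10^4 cells/well in William's E with 10% FBS, pre-cultured 4 h at 37 °C, 5% CO2, then 44 h with D-GalN (2 mM) ± sample. MTT (4 h); formazan in isopropanol/0.04 M HCl, OD 570 nm (ref 655 nm). Inhibition % = (sample − control)/(normal − control) × 100.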
(In general: Tetrazolium dyes change colour on reduction, which living cells bring about.)

The subject of assay [3] is Peritoneal macrophage cell. The assay is described as follows: Inhibition of LPS-induced TNFalpha production in ddY mouse peritoneal macrophages. It counts as functional, cell-based. In short, it runs like this:
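Thioglycollate-elicited peritoneal macrophages from male ddY mice, 5 × 10^5 cells/well in RPMI 1640 with 5% FBS, 1 h pre-culture, nonadherent cells washed off. Compound (DMSO, final 0.5%) added 10 min before LPS (medium containing 10 μg/mL), 4 h incubation; TNF-α in medium by ELISA.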

In assay [4] the test system is Mus musculus. The assay is described as follows: Hepatoprotective activity against D-galactosamine/lipopolysaccharide-induced liver injury in ddY mouse assessed as inhibition of increase in sALT level at 100 mg/kg, po administered 1 hr before D-GalN/LPS challenge measured after 10 hrs. It counts as functional. In a few lines: as §1
Assay [5] has as its system Mus musculus. Description: Hepatoprotective activity against D-galactosamine/lipopolysaccharide-induced liver injury in ddY mouse assessed as inhibition of increase in sAST level at 25 mg/kg, po administered 1 hr before D-GalN/LPS challenge measured after 10 hrs. The format is functional. In short, it runs like this:
as §1

The subject of assay [6] is Mus musculus. Description: Hepatoprotective activity against D-galactosamine/lipopolysaccharide-induced liver injury in ddY mouse assessed as inhibition of increase in sAST level at 100 mg/kg, po administered 1 hr before D-GalN/LPS challenge measured after 10 hrs. It counts as functional. In short, it runs like this:
as §1

Assay [7] concerns Mus musculus. The assay is described as follows: Hepatoprotective activity against D-galactosamine/lipopolysaccharide-induced liver injury in ddY mouse assessed as inhibition of increase in sAST level at 10 mg/kg, po administered 1 hr before D-GalN/LPS challenge measured after 10 hrs. It counts as functional. In a few lines:
as §1

For assay [8], the system named is Mus musculus. The assay is described as follows: Hepatoprotective activity against D-galactosamine/lipopolysaccharide-induced liver injury in ddY mouse assessed as inhibition of increase in sALT level at 10 mg/kg, po administered 1 hr before D-GalN/LPS challenge measured after 10 hrs. It counts as functional. In short, it runs like this: as §1

Usually IC50 stands for the concentration that gives 50% inhibition. For orientation: inhibition in vivo means the change of the read-out against control, counted positive when it falls. Take `C[C@@H]1O[C@@H](O[C@@H]2[C@@H](O)[C@H](OCCc3ccc(O)c(O)c3)O[C@H](CO)[C@H]2OC(=O)/C=C/c2ccc(O)c(O)c2)[C@H](O)[C@H](O)[C@H]1O` [ACETOSIDE]: the concentration for half-maximal inhibition (IC50) in the assay on L929 was 17.8 µM; in assay [2], greater than 100 µM; in the assay on Hepatocyte it was 4.6 µM; in assay [3], greater than 100 µM. Further, the inhibition in vivo at 25 mg/kg worked out at 44.4% with Mus musculus [1] and 51.3% in the assay with Mus musculus [5]. For the same compound, the inhibition in vivo at 100 mg/kg with Mus musculus [4] came to 59.5%; with Mus musculus [6] it was 68.5%.
With `C[C@H]1O[C@H](O[C@@H]2[C@@H](O)[C@H](OCCc3ccc(O)c(O)c3)O[C@H](CO[C@H]3O[C@@H](CO)[C@H](O)[C@@H](O)[C@@H]3O)[C@H]2OC(=O)/C=C/c2ccc(O)c(O)c2)[C@@H](O)[C@@H](O)[C@@H]1O` [ECHINACOSIDE], the IC50 was 31.1 µM in the assay with L929, greater than 100 µM in assay [2], 10.2 µM with Hepatocyte and greater than 100 µM in assay [3]. Moreover, the inhibition in vivo at 25 mg/kg in the assay with Mus musculus [1] was 43.8%; in the assay with Mus musculus [5], 61.2%. Moreover, the inhibition in vivo at 100 mg/kg in the assay with Mus musculus [4] was 52%; with Mus musculus [6], 66.7%.
`C[C@]12CCC(=O)C=C1CC[C@@H]1[C@@H]2[C@@H](O)C[C@@]2(C)[C@H]1CC[C@]2(O)C(=O)CO` [HYDROCORTISONE]: the inhibition in vivo at 10 mg/kg in the assay with Mus musculus [7] was 94.2%; in the assay with Mus musculus [8], 97.7%.
`C[C@@H]1O[C@@H](O[C@@H]2[C@@H](O)[C@H](OCCc3ccc(O)c(O)c3)O[C@H](COC(=O)/C=C/c3ccc(O)c(O)c3)[C@H]2O)[C@H](O)[C@H](O)[C@H]1O` [ISOACTEOSIDE]: the IC50 in the assay on L929 is 22.7 µM; in assay [2], greater than 100 µM; in the assay on Hepatocyte, 5.3 µM; in assay [3], greater than 100 µM. The inhibition in vivo at 25 mg/kg is 40.2% in the assay on Mus musculus [1] and 46.1% with Mus musculus [5]. Moreover, the inhibition in vivo at 100 mg/kg in the assay with Mus musculus [4] was 58.7%; with Mus musculus [6] it was 70.9%.
For the compound `COc1cc(C2Oc3cc([C@H]4Oc5cc(O)cc(O)c5C(=O)[C@@H]4O)ccc3OC2CO)ccc1O` (stereo partly drawn) [SILIBININ], the IC50 in the assay with L929 came out at 60.4 µM; in the assay with Hepatocyte, 38.8 µM.
